{"source": "ChEMBL document CHEMBL4130550", "about": "“Antiproliferative Dimeric Aporphinoid Alkaloids from the Roots of Thalictrum cultratum” (J Nat Prod, 2017)", "key": {"HL-60 [1]": {"system": "HL-60", "test": "Induction of apoptosis in human HL60 cells assessed as live cells at 1.5 uM after 24 hrs by Annexin-V-APC/7-AAD staining based flow cytometric method (reference value: 95.31%)", "type": "functional", "summary_of_the_method": "(§1)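 HL-60 are seeded overnight in six-well plates, then treated in triplicate with 0.06, 0.3 or 1.5 μM, or untreated, for 24 h. Cells are washed in PBS and taken up in annexin V binding buffer. Annexin V-APC is added for 15 min in the dark at 25 °C, and 7-AAD just before flow cytometry. Early apoptosis is annexin V-APC only; late apoptosis is annexin V-APC/7-AAD.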"}, "HL-60 [2]": {"system": "HL-60", "test": "Induction of mitochondrial membrane potential loss in human HL60 cells after 24 hrs by JC1 staining based flow cytometric method", "type": "functional, cell-based"}, "HL-60 [3]": {"system": "HL-60", "test": "Induction of apoptosis in human HL60 cells assessed as late apoptotic cells at 1.5 uM after 48 hrs by Annexin-V-FITC/propidium iodide staining based flow cytometric method (reference value: 2.53%)", "type": "functional"}, "HL-60 [4]": {"system": "HL-60", "test": "Induction of apoptosis in human HL60 cells assessed as necrotic cells at 0.06 uM after 24 hrs by Annexin-V-APC/7-AAD staining based flow cytometric method (reference value: 0.44%)", "type": "functional", "summary_of_the_method": "as §1"}, "HL-60 [5]": {"system": "HL-60", "test": "Cell cycle arrest in human HL60 cells assessed as accumulation at G2 phase at 0.3 uM after 24 hrs by propidium iodide staining based flow cytometric method (reference value: 30.93%)", "type": "functional"}, "HL-60 [6]": {"system": "HL-60", "test": "Induction of apoptosis in human HL60 cells assessed as necrotic cells at 1.5 uM after 48 hrs by Annexin-V-FITC/propidium iodide staining based flow cytometric method (reference value: 0.47%)", "type": "functional"}, "HL-60 [7]": {"system": "HL-60", "test": "Induction of apoptosis in human HL60 cells assessed as early apoptotic cells at 1.5 uM after 24 hrs by Annexin-V-APC/7-AAD staining based flow cytometric method (reference value: 2.26%)", "type": "functional", "summary_of_the_method": "as §1"}, "HL-60 [8]": {"system": "HL-60", "test": "Induction of apoptosis in human HL60 cells assessed as necrotic cells at 1.5 uM after 24 hrs by Annexin-V-APC/7-AAD staining based flow cytometric method (reference value: 0.44%)", "type": "functional", "summary_of_the_method": "as §1"}, "HL-60 [9]": {"system": "HL-60", "test": "Cell cycle arrest in human HL60 cells assessed as accumulation at G1 phase at 0.06 uM after 24 hrs by propidium iodide staining based flow cytometric method (reference value: 43.32%)", "type": "functional"}, "HL-60 [10]": {"system": "HL-60", "test": "Induction of apoptosis in human HL60 cells assessed as late apoptotic cells at 0.3 uM after 24 hrs by Annexin-V-APC/7-AAD staining based flow cytometric method (reference value: 1.99%)", "type": "functional", "summary_of_the_method": "as §1"}, "HL-60 [11]": {"system": "HL-60", "test": "Induction of apoptosis in human HL60 cells assessed as live cells at 0.3 uM after 24 hrs by Annexin-V-APC/7-AAD staining based flow cytometric method (reference value: 95.31%)", "type": "functional", "summary_of_the_method": "as §1"}, "HL-60 [12]": {"system": "HL-60", "test": "Cell cycle arrest in human HL60 cells assessed as accumulation at G1 phase at 0.3 uM after 24 hrs by propidium iodide staining based flow cytometric method (reference value: 43.32%)", "type": "functional"}, "HL-60 [13]": {"system": "HL-60", "test": "Induction of mitochondrial membrane potential loss in human HL60 cells assessed as intact mitochondrial membrane potential at 1.5 uM after 24 hrs by JC1 staining based flow cytometric method (reference value: 99.42%)", "type": "functional"}, "HL-60 [14]": {"system": "HL-60", "test": "Induction of apoptosis in human HL60 cells assessed as late apoptotic cells at 1.5 uM after 24 hrs by Annexin-V-APC/7-AAD staining based flow cytometric method (reference value: 1.99%)", "type": "functional", "summary_of_the_method": "as §1"}, "HL-60 [15]": {"system": "HL-60", "test": "Induction of apoptosis in human HL60 cells assessed as late apoptotic cells at 1.5 uM after 24 hrs by Annexin-V-FITC/propidium iodide staining based flow cytometric method (reference value: 2.53%)", "type": "functional"}, "HL-60 [16]": {"system": "HL-60", "test": "Induction of apoptosis in human HL60 cells assessed as early apoptotic cells at 1.5 uM after 48 hrs by Annexin-V-FITC/propidium iodide staining based flow cytometric method (reference value: 2.8%)", "type": "functional"}, "HL-60 [17]": {"system": "HL-60", "test": "Induction of mitochondrial membrane potential loss in human HL60 cells assessed as collapse of the mitochondrial membrane potential at 1.5 uM after 24 hrs by JC1 staining based flow cytometric method (reference value: 0.58%)", "type": "functional"}, "HL-60 [18]": {"system": "HL-60", "test": "Induction of morphological changes in human HL60 cells assessed as cell shrinkage at 0.06 to 1.5 uM after 24 hrs by Hoechst 33258 staining based fluorescence microscopic analysis", "type": "functional"}, "HL-60 [19]": {"system": "HL-60", "test": "Induction of apoptosis in human HL60 cells assessed as late apoptotic cells at 0.06 uM after 24 hrs by Annexin-V-APC/7-AAD staining based flow cytometric method (reference value: 1.99%)", "type": "functional", "summary_of_the_method": "as §1"}, "HL-60 [20]": {"system": "HL-60", "test": "Induction of apoptosis in human HL60 cells assessed as live cells at 0.06 uM after 24 hrs by Annexin-V-APC/7-AAD staining based flow cytometric method (reference value: 95.31%)", "type": "functional", "summary_of_the_method": "as §1"}, "HL-60 [21]": {"system": "HL-60", "test": "Cell cycle arrest in human HL60 cells assessed as accumulation at S phase at 0.3 uM after 24 hrs by propidium iodide staining based flow cytometric method (reference value: 25.75%)", "type": "functional"}, "HL-60 [22]": {"system": "HL-60", "test": "Induction of apoptosis in human HL60 cells after 24 hrs by Annexin-V-APC/7-AAD staining based flow cytometric method", "type": "functional, cell-based", "summary_of_the_method": "as §1"}, "HL-60 [23]": {"system": "HL-60", "test": "Induction of apoptosis in human HL60 cells assessed as live cells at 1.5 uM after 24 hrs by Annexin-V-FITC/propidium iodide staining based flow cytometric method (reference value: 94.19%)", "type": "functional"}, "HL-60 [24]": {"system": "HL-60", "test": "Induction of apoptosis in human HL60 cells assessed as necrotic cells at 1.5 uM after 24 hrs by Annexin-V-FITC/propidium iodide staining based flow cytometric method (reference value: 0.47%)", "type": "functional"}, "HL-60 [25]": {"system": "HL-60", "test": "Cell cycle arrest in human HL60 cells assessed as accumulation at G2 phase at 0.06 uM after 24 hrs by propidium iodide staining based flow cytometric method (reference value: 30.93%)", "type": "functional"}, "HL-60 [26]": {"system": "HL-60", "test": "Induction of apoptosis in human HL60 cells assessed as late apoptotic cells at 1.5 uM after 72 hrs by Annexin-V-FITC/propidium iodide staining based flow cytometric method (reference value: 2.53%)", "type": "functional"}, "HL-60 [27]": {"system": "HL-60", "test": "Induction of apoptosis in human HL60 cells assessed as necrotic cells at 1.5 uM after 72 hrs by Annexin-V-FITC/propidium iodide staining based flow cytometric method (reference value: 0.47%)", "type": "functional"}, "HL-60 [28]": {"system": "HL-60", "test": "Cell cycle arrest in human HL60 cells assessed as accumulation at G1 phase at 1.5 uM after 24 hrs by propidium iodide staining based flow cytometric method (reference value: 43.32%)", "type": "functional"}, "HL-60 [29]": {"system": "HL-60", "test": "Induction of mitochondrial membrane potential loss in human HL60 cells assessed as collapse of the mitochondrial membrane potential at 0.06 uM after 24 hrs by JC1 staining based flow cytometric method (reference value: 0.58%)", "type": "functional"}, "HL-60 [30]": {"system": "HL-60", "test": "Induction of apoptosis in human HL60 cells at 1.5 uM by Annexin-V-FITC/propidium iodide staining based flow cytometric method", "type": "functional, cell-based", "details": "TDE = time-dependent effect"}, "HL-60 [31]": {"system": "HL-60", "test": "Induction of apoptosis in human HL60 cells assessed as early apoptotic cells at 1.5 uM after 72 hrs by Annexin-V-FITC/propidium iodide staining based flow cytometric method (reference value: 2.8%)", "type": "functional"}, "HL-60 [32]": {"system": "HL-60", "test": "Induction of apoptosis in human HL60 cells assessed as live cells at 1.5 uM after 72 hrs by Annexin-V-FITC/propidium iodide staining based flow cytometric method (reference value: 94.19%)", "type": "functional"}}, "note": "Activity calls are given as the source filed them. The rule behind the calls is not given here."}
{"compound": "COc1cc2c(c(Oc3ccc(C[C@H]4c5cc(OC)c6c(c5CCN4C)OCO6)cc3)c1OC)C[C@H]1c3c(c(OC)c(OC)c(OC)c3-2)CCN1C", "values": [{"measurement": "Activity", "setting": "HL-60 [1]", "value": 35.77, "unit": "%"}, {"measurement": "Activity", "setting": "HL-60 [2]", "value": "Dose-dependent effect"}, {"measurement": "Activity", "setting": "HL-60 [3]", "value": 17.69, "unit": "%"}, {"measurement": "Activity", "setting": "HL-60 [4]", "value": 3.77, "unit": "%"}, {"measurement": "Activity", "setting": "HL-60 [5]", "value": 21.47, "unit": "%"}, {"measurement": "Activity", "setting": "HL-60 [6]", "value": 0.57, "unit": "%"}, {"measurement": "Activity", "setting": "HL-60 [7]", "value": 9, "unit": "%"}, {"measurement": "Activity", "setting": "HL-60 [8]", "value": 7.28, "unit": "%"}, {"measurement": "Activity", "setting": "HL-60 [9]", "value": 44.01, "unit": "%"}, {"measurement": "Activity", "setting": "HL-60 [10]", "value": 6.3, "unit": "%"}, {"measurement": "Activity", "setting": "HL-60 [11]", "value": 69.73, "unit": "%"}, {"measurement": "Activity", "setting": "HL-60 [12]", "value": 36.01, "unit": "%"}, {"measurement": "Activity", "setting": "HL-60 [13]", "value": 40.9, "unit": "%"}, {"measurement": "Activity", "setting": "HL-60 [14]", "value": 47.95, "unit": "%"}, {"measurement": "Activity", "setting": "HL-60 [15]", "value": 8.92, "unit": "%"}, {"measurement": "Activity", "setting": "HL-60 [16]", "value": 28.78, "unit": "%"}, {"measurement": "Activity", "setting": "HL-60 [17]", "value": 59.1, "unit": "%"}, {"measurement": "Activity", "setting": "HL-60 [18]", "value": "Active"}, {"measurement": "Activity", "setting": "HL-60 [19]", "value": 8.18, "unit": "%"}, {"measurement": "Activity", "setting": "HL-60 [20]", "value": 79.49, "unit": "%"}, {"measurement": "Activity", "setting": "HL-60 [21]", "value": 42.51, "unit": "%"}, {"measurement": "Activity", "setting": "HL-60 [22]", "value": "Dose-dependent effect"}, {"measurement": "Activity", "setting": "HL-60 [23]", "value": 76.15, "unit": "%"}, {"measurement": "Activity", "setting": "HL-60 [24]", "value": 0.14, "unit": "%"}, {"measurement": "Activity", "setting": "HL-60 [25]", "value": 24.33, "unit": "%"}, {"measurement": "Activity", "setting": "HL-60 [26]", "value": 31.66, "unit": "%"}, {"measurement": "Activity", "setting": "HL-60 [27]", "value": 0.79, "unit": "%"}, {"measurement": "Activity", "setting": "HL-60 [28]", "value": 33.02, "unit": "%"}, {"measurement": "Activity", "setting": "HL-60 [29]", "value": 24.1, "unit": "%"}, {"measurement": "Activity", "setting": "HL-60 [30]", "value": "Tde"}, {"measurement": "Activity", "setting": "HL-60 [31]", "value": 31.46, "unit": "%"}, {"measurement": "Activity", "setting": "HL-60 [32]", "value": 36.09, "unit": "%"}]}
